# Source: ChEMBL document CHEMBL2040711, “Synthesis, characterization and antimicrobial studies of some new quinoline incorporated benzimidazole derivatives” (2012)
# Assays:
# Assay type in all cases: functional
# Conditions in all cases: read-out: DIZ
# Aspergillus flavus [1] = experiment: Antifungal activity against Aspergillus flavus at 6.25 ug/ml after 72 hrs by well plate method
# Staphylococcus aureus [2] = experiment: Antibacterial activity against Staphylococcus aureus at 6.25 ug/ml after 24 to 48 hrs by well plate diffusion method
# In short: (§1)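 Agar well diffusion: 15-20 mL agar per dish, plates dried 1 h at 37 ± 2 °C in laminar flow, then seeded. Wells cut with an agar punch, each loaded with compound dissolved in DMSO (6.25 or 12.5 μg/mL). DMSO solvent control, ciprofloxacin standard. Plates in triplicate, incubated 37 ± 2 °C for 24–48 h. Inhibition zone diameter read in mm, with SD.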
# Staphylococcus aureus [3] = experiment: Antibacterial activity against Staphylococcus aureus at 12.5 ug/ml after 24 to 48 hrs by well plate diffusion method; in short: as §1
# Salmonella sp. [4] = experiment: Antibacterial activity against Salmonella sp. at 12.5 ug/ml after 24 to 48 hrs by well plate diffusion method; in short: as §1
# Xanthomonas sp. [5] = experiment: Antibacterial activity against Xanthomonas sp. at 12.5 ug/ml after 24 to 48 hrs by well plate diffusion method; in short: as §1
# Xanthomonas sp. [6] = experiment: Antibacterial activity against Xanthomonas sp. at 6.25 ug/ml after 24 to 48 hrs by well plate diffusion method; in short: as §1
# Penicillium sp. [7] = experiment: Antifungal activity against Penicillium sp. at 12.5 ug/ml after 72 hrs by well plate method
# Aspergillus niger [8] = experiment: Antifungal activity against Aspergillus niger at 6.25 ug/ml after 72 hrs by well plate method
# Aspergillus terreus [9] = experiment: Antifungal activity against Aspergillus terreus at 12.5 ug/ml after 72 hrs by well plate method
# In short: (§2)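 Sabouraud agar: peptone 10 g, glucose 40 g, agar 20 g per litre water, pH 5.7. Spore suspension made from a loopful of fungus in 3 mL normal saline and lawned on 20 mL agar per dish. Excess decanted, plates dried 1 h at 37 °C. Wells punched and loaded with compound in DMSO (6.25 or 12.5 μg/mL). DMSO control. Triplicate plates held at 25 °C for 72 h. Inhibition zone diameter measured. A. terreus strain NCIM 1325.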
# Salmonella sp. [10] = experiment: Antibacterial activity against Salmonella sp. at 6.25 ug/ml after 24 to 48 hrs by well plate diffusion method; in short: as §1
# Aspergillus niger [11] = experiment: Antifungal activity against Aspergillus niger at 12.5 ug/ml after 72 hrs by well plate method
# Aspergillus flavus [12] = experiment: Antifungal activity against Aspergillus flavus at 12.5 ug/ml after 72 hrs by well plate method
# Escherichia coli [13] = experiment: Antibacterial activity against Escherichia coli at 12.5 ug/ml after 24 to 48 hrs by well plate diffusion method; in short: as §1
# Penicillium sp. [14] = experiment: Antifungal activity against Penicillium sp. at 6.25 ug/ml after 72 hrs by well plate method
# Aspergillus terreus [15] = experiment: Antifungal activity against Aspergillus terreus at 6.25 ug/ml after 72 hrs by well plate method; in short: as §2
# Escherichia coli [16] = experiment: Antibacterial activity against Escherichia coli at 6.25 ug/ml after 24 to 48 hrs by well plate diffusion method; in short: as §1
Compound,zone of inhibition at 6.25 µg/mL (Aspergillus flavus [1]),zone of inhibition at 6.25 µg/mL (Staphylococcus aureus [2]),zone of inhibition at 12.5 µg/mL (Staphylococcus aureus [3]),zone of inhibition at 12.5 µg/mL (Salmonella sp. [4]),zone of inhibition at 12.5 µg/mL (Xanthomonas sp. [5]),zone of inhibition at 6.25 µg/mL (Xanthomonas sp. [6]),zone of inhibition at 12.5 µg/mL (Penicillium sp. [7]),zone of inhibition at 6.25 µg/mL (Aspergillus niger [8]),zone of inhibition at 12.5 µg/mL (Aspergillus terreus [9]),zone of inhibition at 6.25 µg/mL (Salmonella sp. [10]),zone of inhibition at 12.5 µg/mL (Aspergillus niger [11]),zone of inhibition at 12.5 µg/mL (Aspergillus flavus [12]),zone of inhibition at 12.5 µg/mL (Escherichia coli [13]),zone of inhibition at 6.25 µg/mL (Penicillium sp. [14]),zone of inhibition at 6.25 µg/mL (Aspergillus terreus [15]),zone of inhibition at 6.25 µg/mL (Escherichia coli [16])
Fc1ccc(-c2cc(-c3nc4cc(Cl)c(Cl)cc4[nH]3)c3cc(F)ccc3n2)cc1,12 mm,14 mm,15 mm,12 mm,16 mm,12 mm,12 mm,10 mm,9 mm,9 mm,13 mm,15 mm,12 mm,–,–,–
Fc1ccc(-c2cc(-c3nc4ccc(F)cc4[nH]3)c3cc(F)ccc3n2)cc1,–,12 mm,12 mm,13 mm,14 mm,–,13 mm,10 mm,9 mm,9 mm,17 mm,–,16 mm,13 mm,10 mm,16 mm
Fc1ccc(-c2cc(-c3nc4ccc(Cl)cc4[nH]3)c3ccccc3n2)cc1,11 mm,12 mm,13 mm,17 mm,15 mm,15 mm,12 mm,15 mm,16 mm,9 mm,18 mm,16 mm,16 mm,12 mm,10 mm,–
Fc1ccc(-c2cc(-c3nc4ncccc4[nH]3)c3ccccc3n2)cc1,–,16 mm,16 mm,12 mm,14 mm,10 mm,17 mm,14 mm,10 mm,9 mm,16 mm,11 mm,14 mm,16 mm,9 mm,14 mm
Fc1ccc(-c2cc(-c3nc4ccc(F)cc4[nH]3)c3ccccc3n2)cc1,–,10 mm,16 mm,11 mm,13 mm,–,15 mm,–,12 mm,10 mm,14 mm,14 mm,11 mm,12 mm,12 mm,10 mm
COc1ccc2nc(-c3cc(-c4ccc(F)cc4)nc4ccccc34)[nH]c2c1,–,12 mm,12 mm,11 mm,14 mm,12 mm,18 mm,10 mm,13 mm,10 mm,12 mm,10 mm,14 mm,16 mm,12 mm,12 mm
O=C(O)c1cn(C2CC2)c2cc(N3CCNCC3)c(F)cc2c1=O [CIPROFLOXACIN],–,18 mm,20 mm,31 mm,22 mm,18 mm,–,–,–,19 mm,–,–,–,–,–,–
OC(Cn1cncn1)(Cn1cncn1)c1ccc(F)cc1F [FLUCONAZOLE],15 mm,–,–,–,–,–,21 mm,14 mm,18 mm,–,18 mm,20 mm,–,19 mm,16 mm,–
